Data set [1] relates to Mus musculus. Kind of data set: Phototoxicity in ICR mouse assessed as ear weight at 0.45 mg/kg, iv followed by 10 mW/cm2 light irradiation for 10 mins at 5 days after drug challenge measured after 1 day of light irradiation (reference value: 12.9 +/- 1.4 mg). The data set is classed as organism-based. The settings on record: in vivo.
Data set [2] can be described thus: Emission property of a compound in DMSO assessed as red shift at 5 uM on excitation with light at 410 to 415 nm by 3D fluorescence spectra analysis. The data set is classed as physicochemical. In a few lines: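 Stock 1 mM in DMSO, measured at […] (so in the source); excitation scanned 350–640 nm, emission 600–750 nm, 1 nm steps, room temperature, quartz cuvettes; 3D fluorescence matrix spectra recorded.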

Data set [3] relates to Cavia porcellus. As to the kind of experiment: Phototoxicity in guinea pig assessed as change in left ear weight 4.5 mg/kg, iv followed by 10 mW/cm2 light irradiation for 10 mins measured after 1 day of light irradiation (reference value: 39.2 +/- 1.8 mg). The data set is classed as organism-based. Conditions: in vivo.
Data set [4] concerns Mus musculus. Kind of data set: Phototoxicity in ICR mouse assessed as ear weight at 0.45 mg/kg, iv followed by 10 mW/cm2 light irradiation for 10 mins at 7 days after drug challenge measured after 1 day of light irradiation (13.2 +/- 1.6 mg). The data set is classed as organism-based. The settings on record: in vivo.
Data set [5] in a line: Octanol/water partition coefficient, logP of compound by shake flask method. The data set is classed as physicochemical. In a few lines: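 Shake-flask method: equilibrium concentrations in octanol and water measured by UV-vis absorbance; log P taken as log of octanol/water concentration ratio (mg/L).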
Data set [6] concerns A549. As to the kind of experiment: Photodynamic antitumor activity against human A549 cells xenografted in BALB/c nude mouse assessed as reduction in tumor volume at 0.3 mg/kg, iv incubated for 24 hrs followed by laser light irradiation at 120 J/cm2 measured up to 14 days. The data set is classed as functional, organism-based. In a few lines: (§1)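 Male BALB/c nude mice (5–6 weeks, 14–16 g) given 2×10^6 A549 cells s.c. in 0.2 mL PBS; at 6–7 mm tumors randomized into ten groups; drug via tail vein, 650 nm diode laser 120 J/cm2 at 180 mW/cm2 24 h later; caliper volume a×b²/2, followed 14 days.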

A short description of data set [7]: Drug uptake in BALB/c nude mouse xenografted with A549 cells assessed as drug level in lung at 0.3 mg/kg, iv measured at 12 hrs by fluorescence assay. It counts as ADME, organism-based. The settings on record: in vivo. In a few lines: (§2)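 A549 tumor-bearing mice dosed via tail vein (1 mg/kg in methods; 0.3 mg/kg in text) at tumors ~150–170 mm3, n = 3; whole-body imaging 0–24 h; at 6 and 12 h mice killed, heart, liver, spleen, lung, kidney, brain, tumor imaged ex vivo, excitation 420 nm, emission 650 nm.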

Data set [8] relates to A549. As to the kind of experiment: Photodynamic antitumor activity against human A549 cells xenografted in BALB/c nude mouse assessed as increase in tumor tissue damage at 0.3 mg/kg, iv incubated for 24 hrs followed by laser light irradiation at 120 J/cm2 measured up to 14 days. The data set is classed as functional, organism-based. In a few lines: as §1
Data set [9] relates to A549. As to the kind of experiment: Photodynamic antitumor activity against human A549 cells xenografted in BALB/c nude mouse assessed as decrease in tumor weight at 0.3 mg/kg, iv followed by laser light irradiation at 120 J/cm2 measured after 14 days. It counts as functional. In a few lines:
as §1

Data set [10] concerns A549. Kind of data set: Photodynamic antitumor activity against human A549 cells xenografted in BALB/c nude mouse assessed as necrosis leukocyte infiltration at 0.3 mg/kg, iv incubated for 24 hrs followed by laser light irradiation at 120 J/cm2 measured 24 hrs post light irradiation by H and E staining based histopathological analysis. The data set is classed as functional, organism-based. In a few lines:
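Tumors from PDT-treated A549 xenograft mice (0.3 mg/kg i.v., 650 nm laser 120 J/cm2 at 24 h) excised, fixed in 4% formaldehyde in PBS, paraffin-embedded, sectioned, H&E stained.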

Data set [11] is described as follows: Drug uptake in BALB/c nude mouse xenografted with A549 cells assessed as drug level in brain at 0.3 mg/kg, iv measured at 12 hrs by fluorescence assay. The settings on record: in vivo. It counts as ADME, organism-based. Summed up:
as §2

Data set [12] concerns Mus musculus. As to the kind of experiment: Phototoxicity in ICR mouse assessed as ear weight at 0.45 mg/kg, iv followed by 10 mW/cm2 light irradiation for 10 mins at 1 day after drug challenge measured after 1 day of light irradiation (reference value: 12.6 +/- 1.2 mg). The settings on record: in vivo. It counts as organism-based.
For data set [13], the system named is Mus musculus. Kind of data set: Phototoxicity in ICR mouse assessed as change in exposed neck skin 0.45 mg/kg, iv in presence of 10 mW/cm2 light irradiation for 10 mins upto 7 days measured after 1day of light irradiation by H and E staining based microscopic analysis. The settings on record: in vivo. It counts as organism-based.
Data set [14] has as its system A549. As to the kind of experiment: Induction of apoptosis in human A549 cells assessed as early apoptotic cell incubated for 4 hrs under dark condition by annexin V-FITC and propidium iodide staining based flow cytometric analysis (reference value: 0.07%). Conditions: a549, 4 h.
Data set [15] relates to A549. Kind of data set: Induction of apoptosis in human A549 cells assessed as viable cells in presence of 1J/cm2 light irradiation measured after 4 hrs by annexin V-FITC and propidium iodide staining based flow cytometric analysis (reference value: 99.88%). The data set is classed as functional. Summed up:
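After PDT at 1 J/cm2, A549 cells collected 4 h later, stained with annexin V-FITC and propidium iodide per kit instructions; flow cytometry with at least 10,000 events per sample.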

A short description of data set [16]: Therapeutic index, ratio of TC50 for human A549 cells under dark to IC50 for human A549 cells irradiated with 1 J/cm2 of 650 nanometer laser light. It counts as toxicity, cell-based. The settings on record: read-out: TI. In a few lines:
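A549 cells (F-12K, 10% FBS, 37 °C, 5% CO2) seeded 24 h, then exposed to 0–10 photosensitizer for 24 h. Dark arm: MTT 48 h later. Light arm: 650 nm laser, 1 J/cm2 (25 mW/cm2, 40 s), then MTT. A570 viability relative to control, triplicate. Ratio = dark TC50 / irradiated IC50.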

Data set [17] is described as follows: Drug uptake in BALB/c nude mouse xenografted with A549 cells assessed as drug level in liver at 0.3 mg/kg, iv measured upto 12 hrs by fluorescence assay. It counts as ADME, organism-based. The settings on record: in vivo. In a few lines:
as §2

For data set [18], the system named is A549. Kind of data set: Induction of ROS generation in human A549 cells assessed as increase in green fluorescence irradiated with 650 nanometer laser light preincubated for 4 hrs followed by DCFH-DA addition for 20 mins by fluorescent microscopic method relative to untreated control. It counts as functional, cell-based. Summed up: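 A549 cells given photosensitizer for 4 h, irradiated with 650 nm laser at 2 J/cm2, then DCFH-DA for 20 min; green emission at 525 nm (488 nm excitation) viewed by fluorescence microscopy; controls without light and laser without drug.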

The nature of data set [19]: Drug uptake in human A549 cells incubated upto 24 hrs by fluorescence spectrophotometer analysis. The data set is classed as ADME, cell-based. The settings on record: a549, 24 h. Summed up:
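A549 cells (F-12K, 10% FBS, 37 °C, 5% CO2) grown in 24 wells and exposed to photosensitizer for 0.5, 1, 2, 4, 8, 12 or 24 h; cells harvested by digestion, fluorescence read on a spectrophotometer.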

A short description of data set [20]: Drug localization in mitochondria of human A549 cells at 1 uM after 4 hrs by mito-tracker green based fluorescence microscopic method. The data set is classed as ADME. Conditions: a549, 4 h. Summed up: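 A549 cells on coverslips at 1×10^4 cells/mL exposed to […] (so in the source) photosensitizer in complete medium for 4 h, washed, fixed in 4% paraformaldehyde 20 min, then probed 30 min at 37 °C with Mito-Tracker Green, Lyso-Tracker Blue or ER-Tracker Green; fluorescence microscopy, three repeats, minimal ambient light.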

Data set [21] in a line: Drug uptake in BALB/c nude mouse xenografted with A549 cells assessed as drug level in heart at 0.3 mg/kg, iv measured at 12 hrs by fluorescence assay. Conditions: in vivo. The data set is classed as ADME, organism-based. Summed up:
as §2

This note sets out measurements from ChEMBL document CHEMBL4376862, “Synthesis and evaluation of novel chlorophyll a derivatives as potent photosensitizers for photodynamic therapy” (Eur J Med Chem, 2020).

The source made the active and inactive calls. The rule behind the calls is not given here.

On to `CCCCOC(C)c1c(C)c2cc3nc(c4c5[nH]c(cc6nc(cc1[nH]2)C(C)=C6CC)c(C)c5C(=O)C4)[C@@H](CCC(=O)NCC(=O)CCC(=O)O)[C@@H]3C` (some centres not stated), for which the Activity in data set [1] was 13.5 mg; in [2], 661 to 669 nm; in [3], 42.3 mg; in data set [4], 12.9 mg; in data set [9] it was 0.0138 g; in data set [12] it was 12.9 mg. Further, the Activity result was “Non-Toxic” in data set [13], 3.16% in [14] and 3.13% in [15]. The compound further showed a log partition coefficient (logP) in data set [5] of 2.36. Further, the result in [6], in [8], in [10] and in [18] was Active. Further, the Drug uptake entry in [7] was “Not Active”; in data set [11], “Not Active”; in [17] it was “Active”; in data set [19], “Active”; in [20] it was “Active”; in data set [21], “Not Active”. Besides, the selectivity ratio in data set [16] came to 8.74.

With `CCC1=C(C)c2cc3[nH]c(cc4nc(c5c6[nH]c(cc1n2)c(C)c6C(=O)C5)[C@@H](CCC(=O)NCC(=O)CCC(=O)O)[C@@H]4C)c(C)c3C(C)OCCO` (some centres not stated), the Activity in [1] is 12.9 mg; in data set [2], 661 to 669 nm; in data set [3], 41.6 mg; in data set [4] it was 13.4 mg; in data set [9], 0.0296 g; in data set [12] it was 13.3 mg. In addition, the Activity entry in data set [13] is “Non-Toxic”; in data set [14], 4.63%; in data set [15], 2.64%. In data set [5], this compound came in with a lipophilicity (logP) of 1.59. The outcome in [6], in [8], in data set [10] and in data set [18] was Active. Also, the Drug uptake entry in data set [7] was “Not Active”; in data set [11], “Not Active”; in data set [17], “Active”; in [19], “Active”; in data set [20], “Active”; in data set [21], “Not Active”. In addition, in data set [16], the selectivity ratio is 8.97.
